From ChEMBL document CHEMBL1156822, “Isosorbide-2-benzyl carbamate-5-salicylate, a peripheral anionic site binding subnanomolar selective butyrylcholinesterase inhibitor” (J Med Chem, 2010) come the findings set out here.

Structures are written as SMILES. pIC50: −log10 of the molar value.

By pIC50 is commonly meant the IC50 on a negative log10 scale, so that one unit is a factor of ten. The term inhibition denotes how much of the control response was suppressed.

For series [1], the target named is T1, Cholinesterase (Homo sapiens, UniProt P06276). Put plainly: Inhibition of BuChE in human liver microsomes.
Series [2] can be described thus: Selectivity for human BuChe over electric eel AChE type 6S.
The target in series [3] is Acetylcholinesterase (Electrophorus electricus) (UniProt O42275). Briefly: Inhibition of electric eel AChE type 6S at 100 uM. Put shortly:
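Electric eel AChE (type VI-S) in pH 8.0 phosphate buffer was preincubated for 30 min at 37 °C with test compound added from a 2 mmol MeCN stock. Ellman read-out followed, with final DTNB 0.3 mmol and acetylthiocholine 0.5 mmol.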

Series [4] is described as follows: Inhibition of human BuChE D70G mutant assessed as dissociation constant for Michaelis complex formation by enzyme kinetic study. Put shortly: (§1)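 Wild-type human BuChE (lyophilised, dissolved in pH 8.0 phosphate buffer) or recombinant mutants. Final concentrations: enzyme 0.05 U mL^-1, DTNB 0.3 mmol, butyrylthiocholine 0.5 mmol. Inhibitor at various concentrations was mixed with enzyme at time 0. Aliquots taken at successive times were read at 412 nm over 30 s, in at least two wells each. k_obs came from a first-order fit, and K_c from a nonlinear fit of k_obs against inhibitor concentration.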

For series [5], the species on record is Homo sapiens. Briefly: Inhibition of human BuChE Y332A mutant assessed as dissociation constant for Michaelis complex formation by enzyme kinetic study. Put shortly:
as §1

Series [6] is filed under the species Homo sapiens. Briefly: Inhibition of human BuChE D70G/Y332A mutant assessed as dissociation constant for Michaelis complex formation by enzyme kinetic study. Put shortly:
as §1

Series [7] addresses T1, Cholinesterase. Put plainly: Inhibition of BuChE in human liver microsomes assessed as dissociation constant for Michaelis complex formation by enzyme kinetic study. To be noted: Microsome. (In general: Liver microsomes are vesicles of endoplasmic reticulum, rich in cytochrome P450 enzymes.)
In a further series the test system is Liver. Put plainly: Metabolic stability in 33% mouse liver homogenate assessed as compound hydrolysis after 1 hr by HPLC. In kind it is ADME, tissue-based. To be noted: tissue homogenate. A digest of the protocol: (§2)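 The ester (1 × 10^-4 M) was incubated in human plasma solution (33-50%), mouse plasma (33%) or mouse liver homogenate. Remaining intact ester was measured by HPLC as a function of time over 1 h.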

The next series concerns the target T2, Liver carboxylesterase 1 (Homo sapiens, UniProt P23141).
T2 sequence (P23141 whole entry): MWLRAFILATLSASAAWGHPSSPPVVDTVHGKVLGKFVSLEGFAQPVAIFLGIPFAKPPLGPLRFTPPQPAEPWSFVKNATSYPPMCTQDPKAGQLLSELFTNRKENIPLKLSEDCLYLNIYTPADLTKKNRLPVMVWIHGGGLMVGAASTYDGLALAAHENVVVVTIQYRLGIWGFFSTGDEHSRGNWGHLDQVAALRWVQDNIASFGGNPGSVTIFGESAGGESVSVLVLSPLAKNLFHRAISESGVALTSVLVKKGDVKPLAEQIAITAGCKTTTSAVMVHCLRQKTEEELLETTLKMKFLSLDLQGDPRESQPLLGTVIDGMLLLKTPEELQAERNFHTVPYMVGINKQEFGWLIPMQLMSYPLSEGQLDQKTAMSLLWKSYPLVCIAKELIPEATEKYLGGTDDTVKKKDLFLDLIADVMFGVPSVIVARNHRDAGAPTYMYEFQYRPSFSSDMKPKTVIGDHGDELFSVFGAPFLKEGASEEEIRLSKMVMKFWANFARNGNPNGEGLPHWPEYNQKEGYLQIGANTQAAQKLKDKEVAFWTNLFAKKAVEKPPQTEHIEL
Put plainly: Inhibition of human CES1-mediated pNPA substrate turnover. A digest of the protocol: (§3)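 Source: pooled human liver microsomes (CES1) or human intestinal microsomes (CES2). The microsomes were preincubated with inhibitor at 50 nM-200 μM in 50 mM Tris-HCl pH 7.4 for 30 min at 37 °C. Substrate was pNPA at 3 mM final. p-Nitrophenol release was read at 405 nm. Rates were corrected for spontaneous-hydrolysis blanks, with four independent measurements per concentration. IC50 came from nonlinear sigmoidal curve fit.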

Series [8] is filed under the species Homo sapiens. Put plainly: Selectivity for human BuChe over human CES2.
The target of series [9] is Acetylcholinesterase (Homo sapiens) (UniProt P22303). Put plainly: Inhibition of human erythrocyte AChE at 100 uM.
The test system of series [10] is Plasma. Briefly: Metabolic stability in 33% human plasma assessed as compound hydrolysis after 1 hr by HPLC. The series is classed as ADME, cell-free. A digest of the protocol: as §2
Series [11] deals with Plasma. Briefly: Metabolic stability in 33% mouse plasma assessed as compound hydrolysis after 1 hr by HPLC. The series is classed as ADME, cell-free. A digest of the protocol:
as §2

The target of the next series is T3, Cocaine esterase (Homo sapiens, UniProt O00748).
T3 sequence (O00748 whole entry): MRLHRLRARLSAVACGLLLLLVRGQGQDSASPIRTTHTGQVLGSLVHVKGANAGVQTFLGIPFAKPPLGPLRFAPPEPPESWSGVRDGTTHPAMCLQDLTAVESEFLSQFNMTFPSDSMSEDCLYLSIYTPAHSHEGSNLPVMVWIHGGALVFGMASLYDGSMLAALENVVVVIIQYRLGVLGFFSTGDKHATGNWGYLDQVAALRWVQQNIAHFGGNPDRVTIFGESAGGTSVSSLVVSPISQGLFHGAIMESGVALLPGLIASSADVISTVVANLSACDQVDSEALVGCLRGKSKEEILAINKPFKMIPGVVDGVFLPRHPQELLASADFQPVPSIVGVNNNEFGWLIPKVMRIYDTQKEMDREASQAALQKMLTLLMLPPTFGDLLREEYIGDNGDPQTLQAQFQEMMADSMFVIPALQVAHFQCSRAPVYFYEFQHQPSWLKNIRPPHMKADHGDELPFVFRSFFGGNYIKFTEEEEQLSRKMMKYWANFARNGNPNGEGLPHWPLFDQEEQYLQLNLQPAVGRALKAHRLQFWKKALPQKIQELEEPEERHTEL
Briefly: Inhibition of human CES2-mediated pNPA substrate turnover. A digest of the protocol: as §3

Sequence of Acetylcholinesterase (Electrophorus electricus) (O42275 24-633 limits assumed): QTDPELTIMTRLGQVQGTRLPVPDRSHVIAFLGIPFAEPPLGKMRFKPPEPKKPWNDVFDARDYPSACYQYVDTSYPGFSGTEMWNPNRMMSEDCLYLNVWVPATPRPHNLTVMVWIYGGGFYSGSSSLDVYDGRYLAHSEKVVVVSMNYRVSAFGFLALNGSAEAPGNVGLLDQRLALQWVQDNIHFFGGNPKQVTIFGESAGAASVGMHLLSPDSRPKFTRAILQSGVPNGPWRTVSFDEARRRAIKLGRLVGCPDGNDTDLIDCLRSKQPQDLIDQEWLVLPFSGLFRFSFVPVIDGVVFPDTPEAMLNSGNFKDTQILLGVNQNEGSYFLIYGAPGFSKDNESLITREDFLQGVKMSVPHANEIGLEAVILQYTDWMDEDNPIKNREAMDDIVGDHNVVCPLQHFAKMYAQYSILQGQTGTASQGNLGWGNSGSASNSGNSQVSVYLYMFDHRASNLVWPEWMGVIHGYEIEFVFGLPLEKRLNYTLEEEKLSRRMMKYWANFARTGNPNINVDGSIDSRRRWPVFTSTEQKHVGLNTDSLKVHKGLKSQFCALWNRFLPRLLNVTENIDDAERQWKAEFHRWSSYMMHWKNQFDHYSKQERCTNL
T1 sequence (P06276 whole entry): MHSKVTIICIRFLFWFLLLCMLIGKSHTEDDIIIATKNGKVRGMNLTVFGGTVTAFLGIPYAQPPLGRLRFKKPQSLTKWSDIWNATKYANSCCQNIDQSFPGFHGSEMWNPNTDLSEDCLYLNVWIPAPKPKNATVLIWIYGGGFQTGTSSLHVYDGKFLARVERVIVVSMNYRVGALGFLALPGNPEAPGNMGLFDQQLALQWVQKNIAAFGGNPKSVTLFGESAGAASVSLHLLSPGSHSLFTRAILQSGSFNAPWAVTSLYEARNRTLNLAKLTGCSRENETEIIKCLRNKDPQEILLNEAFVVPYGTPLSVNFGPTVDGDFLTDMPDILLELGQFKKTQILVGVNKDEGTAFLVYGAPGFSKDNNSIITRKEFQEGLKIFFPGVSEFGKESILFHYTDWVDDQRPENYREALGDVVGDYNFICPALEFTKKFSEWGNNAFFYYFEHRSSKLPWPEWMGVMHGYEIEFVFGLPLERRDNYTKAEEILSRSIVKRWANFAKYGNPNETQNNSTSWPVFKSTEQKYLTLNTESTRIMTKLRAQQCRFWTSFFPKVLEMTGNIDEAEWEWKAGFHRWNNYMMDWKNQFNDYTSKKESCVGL
Sequence of Acetylcholinesterase (Homo sapiens) (P22303 whole entry): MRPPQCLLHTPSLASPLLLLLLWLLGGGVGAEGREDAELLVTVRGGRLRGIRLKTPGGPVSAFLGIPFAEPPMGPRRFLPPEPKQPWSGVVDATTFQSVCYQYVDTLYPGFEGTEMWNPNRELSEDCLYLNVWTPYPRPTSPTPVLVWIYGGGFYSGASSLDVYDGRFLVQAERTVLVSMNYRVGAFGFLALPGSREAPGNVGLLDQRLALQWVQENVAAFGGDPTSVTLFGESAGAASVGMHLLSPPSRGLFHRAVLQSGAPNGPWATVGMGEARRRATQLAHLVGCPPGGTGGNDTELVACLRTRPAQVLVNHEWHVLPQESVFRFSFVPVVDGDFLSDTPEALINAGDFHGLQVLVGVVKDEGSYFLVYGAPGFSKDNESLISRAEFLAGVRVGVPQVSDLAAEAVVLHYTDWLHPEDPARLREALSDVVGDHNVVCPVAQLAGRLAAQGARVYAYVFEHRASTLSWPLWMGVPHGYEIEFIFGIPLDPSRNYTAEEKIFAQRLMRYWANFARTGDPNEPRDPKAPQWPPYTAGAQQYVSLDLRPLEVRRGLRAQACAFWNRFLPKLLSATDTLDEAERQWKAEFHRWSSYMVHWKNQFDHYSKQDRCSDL

With `O=C(NCc1ccccc1)O[C@H]1CO[C@H]2[C@@H]1OC[C@H]2OC(=O)c1cccc(O)c1`, on Cholinesterase [1], the pIC50 was 7.80. Further, the Ratio in series [2] was > 6250. The inhibition in series [3] was found to be 0%.

The compound `O=C(NCc1ccccc1)O[C@H]1CO[C@H]2[C@@H]1OC[C@H]2OC(=O)c1ccc(O)cc1` showed a pIC50 at Cholinesterase [1] of 6.49. The Ratio in series [2] was > 309. This compound registered an inhibition in series [3] of 0%.

Compound `CCNC(=O)O[C@H]1CO[C@H]2[C@@H]1OC[C@H]2OC(=O)c1ccccc1O` showed a pIC50 at Cholinesterase [1] of 8.02. Further, the Ratio in series [2] is > 10400. Moreover, the Activity amounted to 0.32 µM in series [4], 0.42 µM in the series filed under Homo sapiens [5], 2.26 µM in the series listed under Homo sapiens [6] and 0.075 µM at Cholinesterase [7]. This compound also showed an inhibition in series [3] of 16%.

Regarding `O=C(NCc1ccccc1)O[C@H]1CO[C@H]2[C@@H]1OC[C@H]2OC(=O)c1cccnc1`, the Activity at Cholinesterase [7] was found to be 1.9 µM.

For the compound `Nc1ccccc1C(=O)O[C@@H]1CO[C@H]2[C@@H]1OC[C@@H]2OC(=O)NCc1ccccc1`, the pIC50 at Cholinesterase [1] is 7.57. The Ratio in [2] was > 3700. The same compound gave an inhibition in series [3] of 0%.

Compound `O=C(O[C@@H]1CO[C@H]2[C@@H]1OC[C@@H]2OC(=O)N1CCOCC1)c1ccccc1O` gave a pIC50 against Cholinesterase [1] of 5.98. For the same compound, the Ratio in [2] was > 95. The inhibition in series [3] stood at 12%.

In turn, `Cc1ccccc1C(=O)O[C@@H]1CO[C@H]2[C@@H]1OC[C@@H]2OC(=O)NCc1ccccc1` showed a pIC50 against Cholinesterase [1] of 8.92. For the same compound, the Ratio in series [2] is > 83300. Also, the inhibition in [3] was determined as 26%. At Cholinesterase [7], the Activity was 0.248 µM.

The compound `Nc1cccc(C(=O)O[C@@H]2CO[C@H]3[C@@H]2OC[C@@H]3OC(=O)NCc2ccccc2)c1` had a pIC50 against Cholinesterase [1] of 7.07. In series [2], the Ratio is > 1170. The inhibition in [3] is 0%.

At Cholinesterase [1], `O=C(NCc1ccccc1)O[C@H]1CO[C@H]2[C@@H]1OC[C@H]2OC(=O)c1ccc([N+](=O)[O-])cc1` showed a pIC50 of 6.93. Also, the Ratio in series [2] was > 854. In series [3], this compound came in with an inhibition of 27%.

Regarding `O=C(NCc1ccccc1)O[C@H]1CO[C@H]2[C@@H]1OC[C@H]2O`, on Cholinesterase [7], the Activity turned out to be 18.7 µM.

Take `CN(C)C(=O)O[C@H]1CO[C@H]2[C@@H]1OC[C@H]2OC(=O)c1ccccc1O`: on Cholinesterase [1], the pIC50 was 8.19. Moreover, the Ratio in series [2] was > 15600. Also, the inhibition in [3] turned out to be 0%.

Turning to `O=C(NCc1ccccc1)O[C@H]1CO[C@H]2[C@@H]1OC[C@H]2OC(=O)c1ccc(-c2ccccc2)cc1`, the Activity at Cholinesterase [7] stood at 0.4 µM.

In turn, `CCN(CC)C(=O)O[C@H]1CO[C@H]2[C@@H]1OC[C@H]2OC(=O)c1ccccc1O` gave a pIC50 against Cholinesterase [1] of 5.58. For the same compound, the Ratio in series [2] was > 38. Besides, the inhibition in [3] amounted to 0%.

Regarding `O=C(NCc1ccccc1)O[C@H]1CO[C@H]2[C@@H]1OC[C@H]2OC(=O)c1ccccc1[N+](=O)[O-]`, the pIC50 at Cholinesterase [1] is 7.74. Besides, the Ratio in series [2] is > 5560. In series [3], this compound gave an inhibition of 0%.

For the compound `O=C(NCc1ccccc1)O[C@H]1CO[C@H]2[C@@H]1OC[C@H]2OC(=O)c1ccccc1O`, the pIC50 on Cholinesterase [1] was 9.82; on Cocaine esterase, 5.47. The Ratio in [2] was > 660000. The Activity in series [4] is 0.067 µM; at Liver carboxylesterase 1, “Not Active”; in the series listed under Homo sapiens [5], 0.05 µM; in the series listed under Homo sapiens [6], 0.445 µM; on Cholinesterase [7], 0.01 µM. Moreover, the Stability result with Liver, in the series on Plasma [10] and with Plasma [11] was “Stable” throughout. Moreover, the inhibition stood at 47% in series [3] and 52% in series [9]. Moreover, the Ratio IC50 in the series filed under Homo sapiens [8] worked out at 22800.

Consider `O=C(NCc1ccccc1)O[C@H]1CO[C@H]2[C@@H]1OC[C@H]2OC(=O)c1ccccc1`, for which the results for the Activity (in [4]; in the series filed under Homo sapiens [5]; in the series listed under Homo sapiens [6]) were 2.4 µM, 1.5 µM and 6.4 µM, respectively.

Compound `CCCCNC(=O)O[C@H]1CO[C@H]2[C@@H]1OC[C@H]2OC(=O)c1ccccc1` showed a pIC50 against Cholinesterase [1] of 7.14. The Activity in series [4] was 2.7 µM; in the series listed under Homo sapiens [5], 1.3 µM; in the series filed under Homo sapiens [6], 5.3 µM; at Cholinesterase [7] it was 2.57 µM.

On Cholinesterase [1], `O=Nc1ccccc1C(=O)O[C@@H]1CO[C@H]2[C@@H]1OC[C@@H]2OC(=O)NCc1ccccc1` gave a pIC50 of 7.41. The Ratio in series [2] was > 2560. Moreover, the inhibition in series [3] turned out to be 0%.

In turn, `Nc1ccc(C(=O)O[C@@H]2CO[C@H]3[C@@H]2OC[C@@H]3OC(=O)NCc2ccccc2)cc1` gave a pIC50 against Cholinesterase [1] of 6.53. Besides, in series [2], the Ratio was 336. In series [3], this compound registered an inhibition of 33%.

Turning to `O=C(NCc1ccccc1)O[C@H]1CO[C@H]2[C@@H]1OC[C@H]2OC(=O)c1cccc([N+](=O)[O-])c1`, the pIC50 against Cholinesterase [1] was 7.49. In addition, the Ratio in [2] is > 3120. Besides, the inhibition in [3] is 0%.
